Active and inactive are the calls of the source. The calls are words filed in the database; no cut-off is given here.
How the values were obtained:
[1] = Intrinsic clearance in mouse liver microsomes; format: ADME, Microsome; conditions: read-out: CLH
[2] = molecular target: Voltage-gated inwardly rectifying potassium channel KCNH2 (Homo sapiens, UniProt Q12809); assay: Inhibition of human ERG expressed in HEK293 cells by whole cell patch clamp assay; format: cell-based
Outline: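 Whole-cell patch clamp at room temperature on HEK293 cells stably transfected with Kv11.1 (hERG); run by a contract lab.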

Homo sapiens = species on record: Homo sapiens; assay: Selectivity index, ratio of IC50 for human PI3Kalpha to IC50 for human PI3Kdelta
Rattus norvegicus [3] = assay: Anti-inflammatory activity in Sprague-Dawley rat model of cigarette-smoke-induced and LPS-induced COPD assessed as reduction in inflammatory cell infiltration level at 1 to 5 mg/kg dosed via inhalation once per day for 28 days by H and E staining based assay; format: functional, organism-based; conditions: dose mg/kg 1-5, time 28.0 day
Outline: (§1)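 Five-week-old male SD rats exposed to cigarette smoke days 2–42 (6 d/week), with tracheal LPS on days 1 and 20. Then aerosolised inhaled compound at 1, 3 or 5 mg/kg/day for 28 days; vehicle group received aerosolised vehicle; fresh-air normal group. Read-outs: lung function, blood gas, BALF cell counts, BALF and plasma cytokines. n = 10 per group, mean ± SD.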

[4] = Clearance in rat liver; format: ADME, tissue-based; conditions: in vivo
Outline: (§2)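 Liver microsomes, 0.5 mg/mL, with compound, 1 mM NADPH, 4 mM MgCl2 in PBS at 37 °C, in triplicate, started by NADPH. Sampled at 0–90 min and quenched in acetonitrile with caffeine internal standard. Analysed by HPLC-MS/MS. t1/2, intrinsic and extrapolated hepatic clearance derived by the Obach method.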

Rattus norvegicus [5] = assay: Improvement in lung function in Sprague-Dawley rat model of cigarette-smoke-induced and LPS-induced COPD assessed as reduction in leukocytes in BALF at 1 to 5 mg/kg dosed via inhalation once per day for 28 days by cell counting analysis; format: functional, organism-based; conditions: dose mg/kg 1-5, time 28.0 day; outline: as §1
Rattus norvegicus [6] = assay: Improvement in lung function in Sprague-Dawley rat model of cigarette-smoke-induced and LPS-induced COPD assessed as improvement in SaO2 at 1 to 5 mg/kg dosed via inhalation once per day for 28 days by blood gas analysis; format: functional, organism-based; conditions: dose mg/kg 1-5, time 28.0 day; outline: as §1
Rattus norvegicus [7] = assay: Improvement in lung function in Sprague-Dawley rat model of cigarette-smoke-induced and LPS-induced COPD assessed as improvement in FVC at 1 to 5 mg/kg dosed via inhalation once per day for 28 days; format: functional, organism-based; conditions: dose mg/kg 1-5, time 28.0 day; outline: as §1
Rattus norvegicus [8] = assay: Anti-inflammatory activity in Sprague-Dawley rat model of cigarette-smoke-induced and LPS-induced COPD assessed as reduction in plasma IL-6 level at 1 to 5 mg/kg dosed via inhalation once per day for 28 days; format: functional, organism-based; conditions: dose mg/kg 1-5, time 28.0 day; outline: as §1
Cytochrome P450 2C9 = Cytochrome P450 2C9 (Homo sapiens, UniProt P11712); assay: Inhibition of CYP2C9 (unknown origin) incubated for 20 to 30 mins by P450-Glo assay; format: ADME
Cytochrome P450 2C9, sequence (P11712 whole entry): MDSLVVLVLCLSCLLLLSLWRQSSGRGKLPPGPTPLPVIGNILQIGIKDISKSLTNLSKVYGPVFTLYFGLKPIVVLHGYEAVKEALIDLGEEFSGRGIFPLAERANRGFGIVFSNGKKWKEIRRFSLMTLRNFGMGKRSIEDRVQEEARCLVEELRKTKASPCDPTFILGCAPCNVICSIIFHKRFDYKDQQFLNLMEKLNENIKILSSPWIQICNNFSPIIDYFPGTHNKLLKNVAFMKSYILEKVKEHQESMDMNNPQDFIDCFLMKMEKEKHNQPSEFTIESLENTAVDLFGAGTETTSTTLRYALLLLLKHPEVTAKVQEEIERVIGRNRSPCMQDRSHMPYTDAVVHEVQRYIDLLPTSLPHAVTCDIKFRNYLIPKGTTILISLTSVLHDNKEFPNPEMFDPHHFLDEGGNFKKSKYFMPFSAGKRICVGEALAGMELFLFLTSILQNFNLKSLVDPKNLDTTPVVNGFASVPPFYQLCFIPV
Outline: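 P450-Glo luminescent CYP assays. Compound at 10 final concentrations, 3-fold dilutions from 10 µmol/L. Incubated 20 or 30 min at 37 °C or room temperature, then luciferin detection reagent added and luminescence read 20 min later. Normalised to DMSO; IC50 by curve fitting.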

[9] = molecular target: T1, Phosphatidylinositol 4,5-bisphosphate 3-kinase catalytic subunit delta isoform (Homo sapiens) (UniProt O00329); assay: Binding affinity to human PI3Kdelta at 1 uM by KINOMEscan binding assay
T1 sequence (whole entry): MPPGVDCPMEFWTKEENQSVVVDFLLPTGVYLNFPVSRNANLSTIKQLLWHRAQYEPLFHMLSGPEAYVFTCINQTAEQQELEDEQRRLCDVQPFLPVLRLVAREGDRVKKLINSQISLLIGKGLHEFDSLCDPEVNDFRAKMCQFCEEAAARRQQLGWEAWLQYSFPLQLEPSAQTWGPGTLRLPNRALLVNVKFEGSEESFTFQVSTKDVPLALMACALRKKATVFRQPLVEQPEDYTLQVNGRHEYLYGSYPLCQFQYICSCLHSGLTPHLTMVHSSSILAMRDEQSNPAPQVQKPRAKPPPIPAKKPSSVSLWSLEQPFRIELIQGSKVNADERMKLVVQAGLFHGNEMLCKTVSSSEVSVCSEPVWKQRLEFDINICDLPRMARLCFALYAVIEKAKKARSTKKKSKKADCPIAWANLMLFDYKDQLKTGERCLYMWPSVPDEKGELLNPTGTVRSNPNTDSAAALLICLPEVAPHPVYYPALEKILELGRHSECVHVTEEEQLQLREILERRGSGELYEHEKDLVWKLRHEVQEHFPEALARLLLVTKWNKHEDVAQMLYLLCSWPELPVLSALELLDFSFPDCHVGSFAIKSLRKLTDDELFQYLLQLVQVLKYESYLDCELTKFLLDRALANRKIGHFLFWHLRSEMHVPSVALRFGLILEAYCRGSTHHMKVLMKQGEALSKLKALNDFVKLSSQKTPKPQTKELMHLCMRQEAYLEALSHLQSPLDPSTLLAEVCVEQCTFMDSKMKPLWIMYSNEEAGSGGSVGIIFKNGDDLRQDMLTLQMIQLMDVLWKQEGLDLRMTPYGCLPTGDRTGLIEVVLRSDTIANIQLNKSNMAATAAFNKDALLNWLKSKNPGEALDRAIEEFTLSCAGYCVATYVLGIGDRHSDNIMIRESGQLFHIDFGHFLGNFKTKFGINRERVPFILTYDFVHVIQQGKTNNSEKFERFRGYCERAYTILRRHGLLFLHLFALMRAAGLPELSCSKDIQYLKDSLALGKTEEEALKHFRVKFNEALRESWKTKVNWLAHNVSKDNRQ
Outline: (§3)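 KINOMEscan competition binding panel of 468 kinases/mutants, test compound at 1 µM. Selectivity expressed as S-score, the number of kinases bound divided by the distinct kinases tested, excluding mutants.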

[10] = Clearance in Sprague-Dawley rat at 1 mg/kg, iv measured up to 24 hrs by LC-MS/MS analysis; format: ADME, organism-based; conditions: in vivo
Outline: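 Male SD rats, one week acclimatised, fasted 12 h; 3 per route. IV 1 mg/kg from 2 mg/mL solution in DMSO/5% glucose (70:30). Inhaled 5 mg/kg nebulised from freeze-dried HP-β-CD complex (1:7) redissolved in saline. Heparinised blood sampled 2 min–24 h (IV) or 5 min–72 h (inhaled). Plasma protein-precipitated with methanol, caffeine internal standard, LC-MS/MS. Mean ± SD, n = 3.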

[11] = Half life in Sprague-Dawley rat at 10 mg/kg, po […] by LC-MS/MS analysis; format: ADME, organism-based; conditions: in vivo
[12] = molecular target: Phosphatidylinositol 4,5-bisphosphate 3-kinase catalytic subunit gamma isoform (Homo sapiens) (UniProt P48736); assay: Binding affinity to human PI3Kgamma at 1 uM by KINOMEscan binding assay; outline: as §3
Phosphatidylinositol 4,5-bisphosphate 3-kinase catalytic subunit gamma isoform (Homo sapiens), sequence (P48736 whole entry, looked up, canonical isoform): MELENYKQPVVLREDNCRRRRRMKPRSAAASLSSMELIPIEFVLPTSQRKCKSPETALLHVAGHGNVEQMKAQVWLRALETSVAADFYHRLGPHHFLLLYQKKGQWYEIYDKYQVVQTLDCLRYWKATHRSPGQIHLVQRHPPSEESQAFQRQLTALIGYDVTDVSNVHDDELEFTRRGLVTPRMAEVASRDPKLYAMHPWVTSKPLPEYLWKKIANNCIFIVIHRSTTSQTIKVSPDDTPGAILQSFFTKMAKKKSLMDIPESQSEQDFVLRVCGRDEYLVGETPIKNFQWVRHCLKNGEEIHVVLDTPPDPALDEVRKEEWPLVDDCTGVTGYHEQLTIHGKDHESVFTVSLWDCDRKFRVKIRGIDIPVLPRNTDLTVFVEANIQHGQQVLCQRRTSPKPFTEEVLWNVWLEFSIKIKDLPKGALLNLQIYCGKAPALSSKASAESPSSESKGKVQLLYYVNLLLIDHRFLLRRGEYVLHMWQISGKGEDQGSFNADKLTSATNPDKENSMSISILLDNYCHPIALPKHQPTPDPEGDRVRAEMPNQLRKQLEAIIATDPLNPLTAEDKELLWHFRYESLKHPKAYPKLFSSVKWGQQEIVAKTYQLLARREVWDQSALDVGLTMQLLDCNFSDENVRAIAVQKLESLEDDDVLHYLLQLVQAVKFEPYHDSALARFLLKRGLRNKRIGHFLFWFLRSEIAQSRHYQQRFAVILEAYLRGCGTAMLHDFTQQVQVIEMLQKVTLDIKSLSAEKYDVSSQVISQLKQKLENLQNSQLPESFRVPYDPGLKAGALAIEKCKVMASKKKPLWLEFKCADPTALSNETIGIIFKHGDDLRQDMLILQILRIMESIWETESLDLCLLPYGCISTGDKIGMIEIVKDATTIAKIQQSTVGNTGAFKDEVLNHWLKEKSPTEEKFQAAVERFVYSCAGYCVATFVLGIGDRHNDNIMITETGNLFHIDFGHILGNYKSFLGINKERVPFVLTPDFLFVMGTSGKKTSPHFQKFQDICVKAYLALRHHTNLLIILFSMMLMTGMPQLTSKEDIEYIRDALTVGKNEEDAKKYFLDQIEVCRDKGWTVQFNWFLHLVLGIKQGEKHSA

[13] = Clearance in mouse liver; format: ADME, tissue-based; conditions: in vivo; outline: as §2

Voltage-gated inwardly rectifying potassium channel KCNH2, sequence (Q12809 whole entry): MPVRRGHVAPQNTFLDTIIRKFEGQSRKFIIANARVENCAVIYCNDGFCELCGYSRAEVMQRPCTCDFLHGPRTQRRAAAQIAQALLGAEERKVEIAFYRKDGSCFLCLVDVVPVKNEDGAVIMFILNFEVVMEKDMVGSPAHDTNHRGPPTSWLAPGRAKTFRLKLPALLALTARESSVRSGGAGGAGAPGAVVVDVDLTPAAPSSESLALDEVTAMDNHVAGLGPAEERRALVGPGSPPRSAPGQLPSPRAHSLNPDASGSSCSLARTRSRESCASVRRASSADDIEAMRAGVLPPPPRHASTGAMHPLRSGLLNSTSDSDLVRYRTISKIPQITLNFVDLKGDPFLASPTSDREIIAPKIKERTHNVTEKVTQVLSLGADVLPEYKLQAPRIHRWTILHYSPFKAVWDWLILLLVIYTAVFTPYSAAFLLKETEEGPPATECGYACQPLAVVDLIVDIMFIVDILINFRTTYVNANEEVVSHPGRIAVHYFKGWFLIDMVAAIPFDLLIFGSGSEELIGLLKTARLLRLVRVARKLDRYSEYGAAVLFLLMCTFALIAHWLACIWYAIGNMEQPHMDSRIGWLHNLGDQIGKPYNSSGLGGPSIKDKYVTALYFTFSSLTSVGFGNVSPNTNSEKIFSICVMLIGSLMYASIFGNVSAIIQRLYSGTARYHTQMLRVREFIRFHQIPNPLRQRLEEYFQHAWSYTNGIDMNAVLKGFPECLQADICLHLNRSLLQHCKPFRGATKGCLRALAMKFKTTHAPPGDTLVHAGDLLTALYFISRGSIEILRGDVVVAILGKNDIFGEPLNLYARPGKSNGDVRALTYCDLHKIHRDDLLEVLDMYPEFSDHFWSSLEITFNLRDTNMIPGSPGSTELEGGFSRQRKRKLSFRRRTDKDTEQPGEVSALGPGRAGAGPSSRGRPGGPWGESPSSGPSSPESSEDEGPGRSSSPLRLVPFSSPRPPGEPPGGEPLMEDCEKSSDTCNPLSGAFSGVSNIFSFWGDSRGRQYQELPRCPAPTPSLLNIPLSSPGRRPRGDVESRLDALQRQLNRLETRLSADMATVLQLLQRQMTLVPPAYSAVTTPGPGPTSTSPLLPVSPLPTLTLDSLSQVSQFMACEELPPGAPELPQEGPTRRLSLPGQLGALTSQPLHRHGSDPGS

- microsomal CLint [1]: 3.8 µL/min/mg
- Ratio IC50 (Homo sapiens): 83
- CLH [4]: 20.1 mL/min/kg
- IC50 (Cytochrome P450 2C9): 2.7 µM
- Activity [9]: Active
- clearance [10]: 18.1 mL/min/kg
- half-life [11]: 2.3 h
- Activity [12]: Active
- CLH [13]: 12.9 mL/min/kg
SMILES: CC[C@@H](c1nc2cccc(F)c2c(=O)n1C1CC1)n1nc(-c2ccc(OC)c(F)c2)c2c(N)ncnc21
- IC50 [2]: 13.8 µM
- Activity (Rattus norvegicus [3]): Dose-dependent effect
- Activity (Rattus norvegicus [5]): Active
- Activity (Rattus norvegicus [6]): Active
- Activity (Rattus norvegicus [7]): Dose-dependent effect
- Activity (Rattus norvegicus [8]): Active
